Test results from ChEMBL document CHEMBL4261570, “Design, Synthesis and Preliminary Antimicrobial Evaluation of N-Alkyl Chain Tethered C-5 Functionalized Bis-Isatins” (Medchemcomm, 2017).
Activity calls are given as the source filed them. The rule behind the calls is not given here.

Legend:
Aspergillus parasiticus [1] = test: Antifungal activity against Aspergillus parasiticus NRRL5862 assessed as fungal growth at 500 uM after 48 hrs by microtiter plate liquid bioassay (reference value: 100%); assay type: functional
Procedure, shortened: (§1)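 A. parasiticus grown at 35 °C on PDA. Liquid assay in RPMI 1640, 3 × 104 to 5 × 10^4 CFU per mL, triplicate wells, 35 °C. Compounds in DMSO (<2% in media). No-treatment wells carry matched DMSO. Wells scored visually 0–4 versus the no-treatment control: 0 clear, 1 25%, 2 50%, 3 75%, 4 no reduction. Scoring follows CLSI M38-A.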

[2] = tested on: Lactobacillus acidophilus; test: Toxicity in Lactobacillus acidophilus ATCC 43560 at 100 uM measured after overnight incubation by disc diffusion method; assay type: organism-based; conditions: in vivo
Procedure, shortened: (§2)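 Grown in Lactobacilli MRS at 37 °C under anaerobic conditions. Blank 6 mm discs were soaked 20 min at room temperature in a 100 μM working dilution in medium. Discs were placed on streaked agar alongside DMSO vehicle and antibiotic discs (levofloxacin, gentamicin), incubated overnight at 37 °C, and zones of inhibition measured in mm.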

Entamoeba histolytica [3] = test: Antiparasitic activity against Entamoeba histolytica HM-1:IMSS trophozoites assessed as parasite growth inhibition at 50 uM after 48 hrs by ATP bioluminescence-based CellTiter-Glo luminescent cell viability assay relative to control; assay type: functional; conditions: for inhibition of growth at 50 µM: read-out: GI
Procedure, shortened: (§3)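 Trophozoites kept axenically in TYI-S-33 with penicillin and streptomycin. Each well held 5000 trophozoites and was incubated 48 h at 37 °C under anaerobic conditions in a GasPak pouch. Read-out was CellTiter-Glo ATP luminescence. Controls were 0.5% DMSO vehicle and 30 μM metronidazole. Primary screen at 50 μM in duplicate; hits were those above 50% inhibition. EC50 came from triplicate 8-point series (0.39–50 μM) and dose-response curves.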

[4] = tested on: Lacticaseibacillus rhamnosus; test: Toxicity in Lactobacillus rhamnosus ATCC 53103 at 100 uM measured after overnight incubation by disc diffusion method; assay type: organism-based, GG; conditions: in vivo; procedure, shortened: as §2
Trichomonas vaginalis [5] = test: Antiparasitic activity against Trichomonas vaginalis assessed as parasite growth inhibition at 50 uM after 24 hrs by hemacytometer relative to control; assay type: functional; conditions: read-out: GI
Procedure, shortened: (§4)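 G3 strain cultured in TYM Diamond's medium in 15 mL tubes, with compound in DMSO. Controls were untreated and 0.1% DMSO. After 24 h, cells were counted by hemacytometer and normalized to the DMSO controls. Screening was at 50 μM. IC50 came from titrations of 5–40 μM with variable-slope regression, 4 independent trials on different days, and was then re-confirmed.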

[6] = tested on: Limosilactobacillus reuteri; test: Toxicity in Lactobacillus reuteri ATCC 23272 at 100 uM measured after overnight incubation by disc diffusion method; assay type: organism-based; conditions: in vivo; procedure, shortened: as §2
Aspergillus parasiticus [7] = test: Antifungal activity against Aspergillus parasiticus NRRL5862 assessed as fungal growth at 500 uM after 24 hrs by microtiter plate liquid bioassay (reference value: 100%); assay type: functional; procedure, shortened: as §1
Naegleria fowleri = test: Antiparasitic activity against Naegleria fowleri KUL trophozoites assessed as parasite growth inhibition after 48 hrs by ATP bioluminescence-based CellTiter-Glo luminescent cell viability assay; assay type: functional, organism-based
Procedure, shortened: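 Strain KUL trophozoites cultured axenically in Nelson's medium with 10% FBS at 37 °C. Each well held 10 000 trophozoites, incubated under aerobic conditions without the anaerobe pouch. Read-out was CellTiter-Glo luminescence. Positive control was 50 μM amphotericin B. Hits were serially diluted in triplicate, 8 points from 0.39 to 50 μM, and EC50 was taken from dose-response curves.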

Giardia intestinalis [8] = test: Antiparasitic activity against Giardia lamblia WB trophozoites assessed as parasite growth inhibition at 50 uM after 48 hrs by ATP bioluminescence-based CellTiter-Glo luminescent cell viability assay relative to control; assay type: functional; conditions: Giardia duodenalis; for inhibition of growth at 50 µM: read-out: GI; procedure, shortened: as §3
Saccharomyces cerevisiae [9] = test: Antifungal activity against Saccharomyces cerevisiae BY4741 assessed as fungal growth at 500 uM after 48 hrs by microtiter plate liquid bioassay (reference value: 100%); assay type: functional
Escherichia coli = test: Toxicity in Escherichia coli K-12 MG1655 at 100 uM measured after overnight incubation by disc diffusion method; assay type: organism-based, K-12 substr. MG1655; conditions: in vivo
Procedure, shortened: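 Grown in Luria broth at 37 °C under aerobic conditions. Blank 6 mm discs were soaked 20 min at room temperature in a 100 μM working dilution in medium. Discs were placed on streaked agar alongside DMSO vehicle and antibiotic discs (levofloxacin, gentamicin), incubated overnight at 37 °C, and inhibition zones measured in mm.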

Saccharomyces cerevisiae [10] = test: Antifungal activity against Saccharomyces cerevisiae BY4741 assessed as fungal growth at 500 uM after 24 hrs by microtiter plate liquid bioassay (reference value: 100%); assay type: functional
Trichomonas vaginalis [11] = test: Antiparasitic activity against Trichomonas vaginalis assessed as parasite growth inhibition after 24 hrs by hemacytometer; assay type: functional, organism-based; procedure, shortened: as §4
Giardia intestinalis [12] = test: Antiparasitic activity against Giardia lamblia WB trophozoites assessed as parasite growth inhibition after 48 hrs by ATP bioluminescence-based CellTiter-Glo luminescent cell viability assay; assay type: functional, organism-based; conditions: Giardia duodenalis; procedure, shortened: as §3
Saccharomyces cerevisiae [13] = test: Antifungal activity against Saccharomyces cerevisiae BY4741 assessed as decrease in fungal survival at 500 uM after 48 to 72 hrs by YPD plate-based assay; assay type: functional, organism-based
Procedure, shortened: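 At the end of the 500 μM SG-liquid microtiter assay, the entire well contents were spread onto YPD recovery plates. Plates were cultured a further 48 to 72 h at 30 °C to judge fungal survival.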

Entamoeba histolytica [14] = test: Antiparasitic activity against Entamoeba histolytica HM-1:IMSS trophozoites assessed as parasite growth inhibition after 48 hrs by ATP bioluminescence-based CellTiter-Glo luminescent cell viability assay; assay type: functional, organism-based; procedure, shortened: as §3

| Compound | Activity (Aspergillus parasiticus [1]) | Activity [2] | inhibition of growth at 50 µM (Entamoeba histolytica [3]) | Activity [4] | inhibition of growth at 50 µM (Trichomonas vaginalis [5]) | Activity [6] | Activity (Aspergillus parasiticus [7]) | IC50 (Naegleria fowleri) | inhibition of growth at 50 µM (Giardia intestinalis [8]) | Activity (Saccharomyces cerevisiae [9]) | Activity (Escherichia coli) | Activity (Saccharomyces cerevisiae [10]) | IC50 (Trichomonas vaginalis [11]) | IC50 (Giardia intestinalis [12]) | growth inhibition (GI) (Entamoeba histolytica [3]) | Activity (Saccharomyces cerevisiae [13]) | growth inhibition (GI) (Giardia intestinalis [8]) | IC50 (Entamoeba histolytica [14]) |
| --- | --- | --- | --- | --- | --- | --- | --- | --- | --- | --- | --- | --- | --- | --- | --- | --- | --- | --- |
| O=C1C(=O)N(CCBr)c2ccccc21 | 100% | Non-Toxic | 7.23% | Non-Toxic | 62.5% | Non-Toxic | 75 - 100% | 23.6 µM | 47.2% | 75% | Non-Toxic | 25% | – | – | – | – | – | – |
| O=C1C(=O)N(CCCN2C(=O)C(=O)c3cc(F)ccc32)c2ccccc21 | – | Non-Toxic | – | Non-Toxic | 100% | Non-Toxic | – | – | 100% | – | Non-Toxic | – | 12.5 µM | 28.8 µM | inactive | – | – | – |
| O=C1C(=O)N(CCCN2C(=O)C(=O)c3cc(Br)ccc32)c2ccccc21 | 100% | Non-Toxic | – | Non-Toxic | 100% | Non-Toxic | 100% | – | 19.3% | 50% | Non-Toxic | 25% | 3.72 µM | – | inactive | – | – | – |
| O=C1C(=O)N(CCCCCCCCBr)c2ccccc21 | 100% | Non-Toxic | – | Non-Toxic | 100% | Non-Toxic | 75 - 100% | – | 100% | 0% | Non-Toxic | 0% | – | 18.4 µM | inactive | inactive | – | – |
| O=C1C(=O)N(CCCCBr)c2ccccc21 | 100% | Non-Toxic | 8.47% | Non-Toxic | 89.8% | Non-Toxic | 75 - 100% | 14.5 µM | 20.9% | 50% | Non-Toxic | 0% | – | – | – | – | – | – |
| O=C1C(=O)N(CCCCCN2C(=O)C(=O)c3cc(F)ccc32)c2ccccc21 | 100% | Non-Toxic | – | Non-Toxic | 100% | Non-Toxic | 100% | 27.3 µM | – | 75% | Non-Toxic | 50% | – | – | inactive | – | inactive | – |
| O=C1C(=O)N(CCCCCCBr)c2ccccc21 | 100% | Non-Toxic | – | Non-Toxic | 86.6% | Non-Toxic | 75 - 100% | – | 98.9% | 0% | Non-Toxic | 0% | – | 24.4 µM | inactive | inactive | – | – |
| O=C1C(=O)N(CCCCCN2C(=O)C(=O)c3cc(Cl)ccc32)c2ccccc21 | – | Non-Toxic | 100% | Non-Toxic | 100% | Non-Toxic | – | 14.8 µM | 100% | – | Non-Toxic | – | – | 23.9 µM | – | – | – | – |
| O=C1C(=O)N(CCCCCBr)c2ccccc21 | 100% | Non-Toxic | 100% | Non-Toxic | 71.4% | Non-Toxic | 75 - 100% | – | 25.8% | 50% | Non-Toxic | 0% | – | – | – | – | – | 23 µM |
| O=C1C(=O)N(CCCCN2C(=O)C(=O)c3cc(Br)ccc32)c2ccccc21 | – | Non-Toxic | – | Non-Toxic | 100% | Non-Toxic | – | – | – | – | Non-Toxic | – | 25 µM | – | inactive | – | inactive | – |
| O=C1C(=O)N(CCN2C(=O)C(=O)c3cc(Cl)ccc32)c2ccccc21 | 100% | Non-Toxic | 73.6% | Non-Toxic | 78.8% | Non-Toxic | 100% | 28.3 µM | 3.82% | 50% | Non-Toxic | 25% | 15 µM | – | – | – | – | – |
| Cc1ncc([N+](=O)[O-])n1CCO [METRONIDAZOLE] | – | – | – | – | – | – | – | – | – | – | – | – | – | 6.4 µM | – | – | – | 5 µM |
